# Experimental data from ChEMBL document CHEMBL1212780, “Anti-Clostridium difficile potential of tetramic acid derivatives from Pseudomonas aeruginosa quorum-sensing autoinducers” (Antimicrob Agents Chemother, 2010).
# Activity calls are given as the source filed them. The rule behind the calls is not given here.
# How the values were obtained:
# [1] = tested on: Clostridioides difficile; experiment: Antibacterial activity against Clostridium difficile assessed induction of bacteriolysis at 50 uM after 26 hrs; type: functional, organism-based
# Summary of the method: (§1)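 Anaerobic cultures in supplemented BHI were incubated with compound (30 or 50 μM depending on compound) for 26 h at 37°C. OD600 was read at each time point to follow growth and lysis, compared with an untreated control.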
# [2] = tested on: Clostridioides difficile; experiment: Drug uptake in Clostridium difficile assessed as dansylated compound accumulation at cell surface by electron microscopy; type: ADME, organism-based
# Summary of the method: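 Bacteria treated with dansyl-labelled compound, fixed in 0.5% glutaraldehyde/2% paraformaldehyde at 4°C for 1 h without osmium, and embedded in Unicryl. Ultrathin sections blocked in 1.5% BSA, then rabbit anti-dansyl (1:100, 2 h, room temperature) and 10-nm gold anti-rabbit IgG (1:20, 30 min). Nonimmune serum used as negative control.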
# [3] = tested on: Clostridioides difficile; experiment: Antibacterial activity against Clostridium difficile assessed as inhibition of bacterial viability at 3 to 50 uM after 24 hrs; type: functional, organism-based
# Summary of the method: (§2)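 Cultured anaerobically for 24 h at 37°C in supplemented BHI broth with a range of compound concentrations. Survivors counted by plating 10-fold serial dilutions. Detection limit 2 log CFU/ml. Compared against bacteria grown without compound.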
# [4] = tested on: Clostridioides difficile; experiment: Antibacterial activity against Clostridium difficile 1 assessed as inhibition of bacterial viability after 24 hrs; type: functional, organism-based
# Summary of the method: (§3)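 Four clinical isolates from pseudomembranous colitis patients, grown anaerobically at 37°C in BHI broth with 1% yeast extract and 0.1% L-cysteine. Broth cultures exposed 24 h to a range of compound concentrations (autoinducers at 50 μM). Viable counts made by plating 10-fold serial dilutions on sheep-blood Mueller-Hinton agar; n = 3.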
# [5] = tested on: Clostridioides difficile; experiment: Antibacterial activity against Clostridium difficile 2 assessed as inhibition of bacterial viability after 24 hrs; type: functional, organism-based; summary of the method: as §3
# [6] = tested on: Clostridioides difficile; experiment: Antibacterial activity against Clostridium difficile 3 assessed as inhibition of bacterial viability after 24 hrs; type: functional, organism-based; summary of the method: as §3
# [7] = tested on: Clostridioides difficile; experiment: Antibacterial activity against Clostridium difficile 4 assessed as inhibition of bacterial viability after 24 hrs; type: functional, organism-based; summary of the method: as §3
# [8] = tested on: Clostridioides difficile; experiment: Antibacterial activity against Clostridium difficile assessed as induction of morphological changes at 50 uM after 30 mins by Gram staining; type: functional, organism-based
# Summary of the method: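 Bacteria grown 24 h at 37°C, pelleted at 5,000 rpm for 5 min, then exposed to compound at 50 μM for the stated time. Gram-stained and examined by light microscopy, compared with untreated cells.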
# [9] = tested on: Clostridioides difficile; experiment: Antibacterial activity against Clostridium difficile assessed as induction of changes in cell surface structures by electron microscopy; type: functional, organism-based
# Summary of the method: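 Postfixed 1 h in 1% OsO4, ethanol-dehydrated and Epon-embedded. Surface structure of treated cells compared with control cells.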
# [10] = tested on: Clostridioides difficile; experiment: Induction of lipid membranes composition changes in Clostridium difficile by NMR spectroscopy; type: functional, organism-based
# [11] = tested on: Clostridioides difficile; experiment: Antibacterial activity against Clostridium difficile 1 assessed as inhibition of bacterial viability at 50 uM after 24 hrs; type: functional, organism-based
# Summary of the method: (§4)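 C. difficile clinical isolates from pseudomembranous colitis patients, grown anaerobically at 37°C in BHI broth with 1% yeast extract and 0.1% L-cysteine. Cultured 24 h with compound, then viable counts taken by plating serial 10-fold dilutions on Mueller-Hinton agar with 5% sheep blood. n = 3. Detection limit 2 log CFU/ml.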
# [12] = tested on: Clostridioides difficile; experiment: Antibacterial activity against Clostridium difficile 2 assessed as inhibition of bacterial viability at 50 uM after 24 hrs; type: functional, organism-based; summary of the method: as §4
# [13] = tested on: Clostridioides difficile; experiment: Antibacterial activity against Clostridium difficile 3 assessed as inhibition of bacterial viability at 50 uM after 24 hrs; type: functional, organism-based; summary of the method: as §4
# [14] = tested on: Clostridioides difficile; experiment: Antibacterial activity against Clostridium difficile 4 assessed as inhibition of bacterial viability at 50 uM after 24 hrs; type: functional, organism-based; summary of the method: as §4
# [15] = tested on: Clostridioides difficile; experiment: Antibacterial activity against Clostridium difficile assessed as inhibition of bacterial viability at 10 uM after 24 hrs relative to untreated control; type: functional; summary of the method: as §2
# [16] = tested on: Clostridioides difficile; experiment: Antibacterial activity against Clostridium difficile assessed induction of bacteriolysis at 30 uM after 26 hrs; type: functional, organism-based; summary of the method: as §1
structure (smiles),measurement,setting,value
CCCCCCCCC/C(O)=C1/C(=O)N[C@@H](C)C1=O,Activity,[1],Active
same,Drug uptake,[2],Active
same,inhibition,[3],Active
CCCCCCCCC/C(O)=C1/C(=O)N[C@@H](CCO)C1=O,Activity,[1],Active
same,inhibition,[4],Dose-dependent effect
same,inhibition,[5],Dose-dependent effect
same,inhibition,[6],Dose-dependent effect
same,inhibition,[7],Dose-dependent effect
same,Activity,[8],Active
same,Activity,[9],Active
same,Drug uptake,[2],Active
same,Activity,[10],Active
CCCCCCCCC/C(OC)=C1/C(=O)N[C@@H](CCO)C1=O,inhibition,[3],Active
CCCCCCCCCC(=O)CC(=O)N[C@H]1CCOC1=O,inhibition,[11],inactive
same,inhibition,[12],inactive
same,inhibition,[13],inactive
same,inhibition,[14],inactive
same,Activity,[9],inactive
same,Activity,[10],inactive
CCCCCCCCC/C(O)=C1\C(=O)CNC1=O,inhibition,[3],Active
same,fold change (FC),[15],100000
same,Activity,[16],Active
CCC/C(O)=C1/C(=O)N[C@@H](CCO)C1=O,inhibition,[3],Active
CCCC(=O)N[C@H]1CCOC1=O,inhibition,[11],inactive
same,inhibition,[12],inactive
same,inhibition,[13],inactive
same,inhibition,[14],inactive
CCCCCCCCC/C(O)=C1\C(=O)CN(C)C1=O,inhibition,[3],Active
same,Activity,[16],Active
CCCCCCCCC/C(O)=C1/C(=O)N[C@H](CCO)C1=O,Activity,[1],Active
same,Drug uptake,[2],Active
same,inhibition,[3],Active
